Source: PMC9532784 (Food Chemistry: X, 2022)

Tested on: PDE4
Test: In vitro PDE4-inhibitory assay
Assay type: biochemical
Conditions: ratio of IC50 values
Summary of the method: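 Fluorescence-polarization kit. Test compound diluted in assay buffer containing 10 % DMSO (dilution solvent, not final), then added to reactions with PDE4 and 200 nM FAM-cAMP for 1 h at room temperature. Binding agent (1:99 in diluent) added for 30 min at RT with slow shaking; FP read at ex 485/em 528 nm. Triplicate per concentration; % activity = (FP−FPb)/(FPt−FPb)×100. IC50 from dose-response fit; ratios taken between IC50s.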

Compound: C[C@@H]1O[C@@H](O[C@H]2C(=O)c3c(O)cc(O)cc3O[C@@H]2c2ccc(O)c(O)c2)[C@H](O)[C@H](O)[C@H]1O [Astilbin]
- fold higher PDE4 inhibitory effect than isoastilbin (versus isoastilbin): 8.9 fold
- fold higher PDE4 inhibitory effect than neoastilbin (versus neoastilbin): 2.9 fold
